pIC50: −log10 of the molar value. Values after ≈ are worked out from the molar mass of the structure shown.
Columns and labels:
[1] = molecular target: Muscarinic acetylcholine receptor M3 (Homo sapiens) (UniProt P20309); assay: Percentage binding to muscarinic M3 at 10 uM
[2] = molecular target: Vasopressin V2 receptor (Homo sapiens) (UniProt P30518); assay: Percentage binding to vasopressin V2 at 10 uM
[3] = molecular target: MAP kinase-activated protein kinase 5 (Homo sapiens) (UniProt Q8IW41); assay: Inhibition of PRAK at 10 uM
[4] = molecular target: Serine/threonine-protein kinase Sgk1 (Homo sapiens) (UniProt O00141); assay: Inhibition of SGK at 10 uM
[5] = molecular target: Substance-P receptor (Homo sapiens) (UniProt P25103); assay: Percentage binding to neurokinin K1 at 10 uM
[6] = molecular target: Phosphodiesterase 1 (Homo sapiens, UniProt P54750+Q01064+Q14123); assay: Inhibitory activity against PDE1 by scintillation proximity assay; assay type: protein assay
Procedure, shortened: (§1)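 Phosphodiesterase inhibition run as a scintillation proximity assay, with enzyme at a concentration in the linear range. Final substrate was 1 µM, below one-third of the enzyme K_M, so that IC50 approximates Ki. Values are means of n experiments with standard deviation.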

[7] = molecular target: 3-phosphoinositide-dependent protein kinase 1 (Homo sapiens) (UniProt O15530); assay: Inhibition of PDK1 at 10 uM
[8] = Oral bioavailability in rat; assay type: ADME, organism-based; details: Sprague-Dawley, in vivo
Procedure, shortened: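 Sprague–Dawley rats were dosed intravenously at 1 mg/kg in EtOH:PEG 400:H2O (1:4:5) and orally at 30 mg/kg in 0.5% methylcellulose. Plasma was sampled at 0.083, 0.25, 0.5, 1, 2, 4, 6 and 8 h after dosing and analysed.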

[9] = molecular target: Muscarinic acetylcholine receptor M2 (Homo sapiens) (UniProt P08172); assay: Percentage binding to muscarinic M2 at 10 uM
[10] = molecular target: Ribosomal protein S6 kinase alpha-5 (Homo sapiens) (UniProt O75582); assay: Inhibition of MSK1 at 10 uM
Chain of Ribosomal protein S6 kinase alpha-5 (Homo sapiens) (O75582 whole entry, looked up): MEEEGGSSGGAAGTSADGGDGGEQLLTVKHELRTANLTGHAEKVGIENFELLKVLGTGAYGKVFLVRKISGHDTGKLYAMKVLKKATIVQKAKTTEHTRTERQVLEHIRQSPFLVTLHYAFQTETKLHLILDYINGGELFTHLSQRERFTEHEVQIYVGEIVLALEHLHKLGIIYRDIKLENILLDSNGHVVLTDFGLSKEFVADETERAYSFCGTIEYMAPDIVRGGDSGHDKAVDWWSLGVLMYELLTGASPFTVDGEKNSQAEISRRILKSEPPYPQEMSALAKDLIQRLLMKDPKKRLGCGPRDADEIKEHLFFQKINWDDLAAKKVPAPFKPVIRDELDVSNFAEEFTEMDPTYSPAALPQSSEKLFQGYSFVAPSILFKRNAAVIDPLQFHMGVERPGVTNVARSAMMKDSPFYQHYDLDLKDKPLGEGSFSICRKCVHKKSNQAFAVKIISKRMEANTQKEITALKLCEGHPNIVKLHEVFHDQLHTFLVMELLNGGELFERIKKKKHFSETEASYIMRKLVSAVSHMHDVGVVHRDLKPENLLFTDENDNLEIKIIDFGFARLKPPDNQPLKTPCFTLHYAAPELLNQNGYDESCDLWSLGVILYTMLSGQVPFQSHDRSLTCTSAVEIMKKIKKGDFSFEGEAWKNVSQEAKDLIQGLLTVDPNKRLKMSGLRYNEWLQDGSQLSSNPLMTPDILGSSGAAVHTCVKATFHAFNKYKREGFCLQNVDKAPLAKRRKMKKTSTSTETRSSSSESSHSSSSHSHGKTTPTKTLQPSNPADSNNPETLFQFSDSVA

[11] = molecular target: Acetylcholine receptor; alpha1/beta1/delta/gamma (Homo sapiens) (UniProt P02708+P07510+P11230+Q07001); assay: Percentage binding to muscle NACHR at 10 uM; assay type: tissue-based; details: Muscle tissue
[12] = molecular target: 5-hydroxytryptamine receptor 2A (Homo sapiens) (UniProt P28223); assay: Percentage binding to serotonin 5HT2A at 10 uM
Chain of 5-hydroxytryptamine receptor 2A (Homo sapiens) (P28223 whole entry): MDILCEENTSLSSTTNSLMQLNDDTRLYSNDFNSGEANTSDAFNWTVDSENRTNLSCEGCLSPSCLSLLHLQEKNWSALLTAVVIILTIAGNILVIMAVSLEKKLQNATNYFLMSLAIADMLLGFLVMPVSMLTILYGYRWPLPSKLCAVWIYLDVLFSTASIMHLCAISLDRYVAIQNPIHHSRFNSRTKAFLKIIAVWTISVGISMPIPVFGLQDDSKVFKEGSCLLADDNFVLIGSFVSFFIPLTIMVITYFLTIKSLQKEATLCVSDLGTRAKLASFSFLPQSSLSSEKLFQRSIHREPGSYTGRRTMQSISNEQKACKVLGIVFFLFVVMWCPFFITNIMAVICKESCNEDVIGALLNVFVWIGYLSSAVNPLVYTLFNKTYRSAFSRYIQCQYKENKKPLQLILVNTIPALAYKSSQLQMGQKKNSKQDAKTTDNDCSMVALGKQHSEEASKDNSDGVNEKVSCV

[13] = molecular target: Serine/threonine-protein kinase Nek2 (Homo sapiens) (UniProt P51955); assay: Inhibition of NEK2 at 10 uM
[14] = molecular target: 3',5'-cyclic-AMP phosphodiesterase 4D (Homo sapiens, UniProt Q08499); assay: Inhibitory activity against PDE4D by scintillation proximity assay
Procedure, shortened: (§2)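 Scintillation proximity assay for phosphodiesterase inhibition. Enzyme is used at a concentration within the linear range, and its KM was measured. Final substrate concentration is 1 µM, below one-third of KM, so IC50 approximates Ki. Results are means of n experiments with standard deviation.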

[15] = molecular target: D(3) dopamine receptor (Homo sapiens) (UniProt P35462); assay: Percentage binding to dopamine D3 at 10 uM
[16] = molecular target: Beta-1 adrenergic receptor (Homo sapiens) (UniProt P08588); assay: Percentage binding to adrenergic beta-1 receptor at 10 uM
Chain of Beta-1 adrenergic receptor (Homo sapiens) (P08588 whole entry, looked up): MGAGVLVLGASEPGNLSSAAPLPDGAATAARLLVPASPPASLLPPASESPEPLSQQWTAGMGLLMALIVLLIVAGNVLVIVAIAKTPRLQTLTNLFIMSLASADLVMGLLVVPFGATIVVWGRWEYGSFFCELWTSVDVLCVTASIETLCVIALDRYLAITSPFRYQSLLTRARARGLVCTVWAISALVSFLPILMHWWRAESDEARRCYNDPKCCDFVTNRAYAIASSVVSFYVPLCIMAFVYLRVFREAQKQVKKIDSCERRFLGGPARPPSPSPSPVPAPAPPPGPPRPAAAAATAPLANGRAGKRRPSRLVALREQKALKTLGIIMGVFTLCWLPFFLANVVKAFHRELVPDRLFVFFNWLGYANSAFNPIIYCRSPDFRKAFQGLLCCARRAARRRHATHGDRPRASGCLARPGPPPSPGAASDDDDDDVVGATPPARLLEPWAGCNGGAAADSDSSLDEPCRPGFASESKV

[17] = molecular target: Mitogen-activated protein kinase 11 (Homo sapiens) (UniProt Q15759); assay: Inhibition of SAPK2b at 10 uM
[18] = molecular target: Phosphodiesterase 3 (Homo sapiens, UniProt Q14432+Q13370); assay: Inhibitory activity against PDE3 by scintillation proximity assay; assay type: protein assay; procedure, shortened: as §1
[19] = molecular target: High affinity cAMP-specific and IBMX-insensitive 3',5'-cyclic phosphodiesterase 8B (Homo sapiens, UniProt O95263); assay: Inhibitory activity against PDE8B by scintillation proximity assay; procedure, shortened: as §2
[20] = molecular target: Histamine H2 receptor (Homo sapiens) (UniProt P25021); assay: Percentage binding to histamine H2 at 10 uM
[21] = molecular target: Histamine H1 receptor (Homo sapiens) (UniProt P35367); assay: Percentage binding to histamine H1 at 10 uM
[22] = molecular target: Casein kinase II (Homo sapiens) (UniProt P67870+P68400+P19784); assay: Inhibition of CK2 at 10 uM; assay type: protein-complex assay
[23] = Percentage binding to GABA at 10 uM
Procedure, shortened: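 Single-concentration screen within a panel of 54 receptors and ion channels, measuring binding or interaction at each target.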

[24] = molecular target: Glutamate receptor ionotropic kainate (Homo sapiens) (UniProt P39086+Q16478+Q16099+Q13002+Q13003); assay: Percentage binding to kainate receptor at 10 uM; assay type: protein-complex assay
[25] = molecular target: B2 bradykinin receptor (Homo sapiens) (UniProt P30411); assay: Percentage binding to bradykinin B2 at 10 uM
Chain of B2 bradykinin receptor (Homo sapiens) (P30411 whole entry): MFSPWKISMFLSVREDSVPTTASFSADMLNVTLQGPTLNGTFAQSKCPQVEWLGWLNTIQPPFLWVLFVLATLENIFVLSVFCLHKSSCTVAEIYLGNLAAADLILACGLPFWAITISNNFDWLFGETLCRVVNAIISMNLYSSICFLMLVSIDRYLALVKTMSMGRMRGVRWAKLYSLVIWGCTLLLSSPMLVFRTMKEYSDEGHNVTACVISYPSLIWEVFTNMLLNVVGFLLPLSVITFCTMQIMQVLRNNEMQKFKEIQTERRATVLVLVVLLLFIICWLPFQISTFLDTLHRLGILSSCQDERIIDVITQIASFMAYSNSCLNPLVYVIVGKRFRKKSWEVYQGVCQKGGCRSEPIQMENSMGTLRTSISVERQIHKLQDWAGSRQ

[26] = test system: P-glycoprotein (human); assay: Basolateral cell permeability in MDCK with MDR transfectant overexpressing human p-glycoprotein; assay type: ADME, cell-based; details: MDCK-MDR1
[27] = molecular target: 5-hydroxytryptamine receptor 4 (Homo sapiens) (UniProt Q13639); assay: Percentage binding to serotonin 5HT4 at 10 uM
[28] = molecular target: Beta-2 adrenergic receptor (Homo sapiens) (UniProt P07550); assay: Percentage binding to adrenergic beta-2 receptor at 10 uM
Chain of Beta-2 adrenergic receptor (Homo sapiens) (P07550 whole entry, looked up): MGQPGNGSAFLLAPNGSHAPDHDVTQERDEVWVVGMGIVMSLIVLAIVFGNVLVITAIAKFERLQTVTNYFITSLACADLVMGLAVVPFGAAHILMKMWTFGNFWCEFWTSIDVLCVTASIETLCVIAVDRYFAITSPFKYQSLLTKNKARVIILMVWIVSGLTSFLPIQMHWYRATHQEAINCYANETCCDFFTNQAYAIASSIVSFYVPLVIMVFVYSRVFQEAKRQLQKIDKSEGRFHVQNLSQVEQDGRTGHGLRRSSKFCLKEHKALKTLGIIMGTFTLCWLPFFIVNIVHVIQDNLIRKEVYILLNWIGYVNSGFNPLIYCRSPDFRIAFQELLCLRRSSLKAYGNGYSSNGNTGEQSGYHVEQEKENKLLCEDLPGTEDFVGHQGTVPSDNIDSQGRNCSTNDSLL

[29] = molecular target: Serotonin 3 (5-HT3) receptor (Homo sapiens) (UniProt P46098+A5X5Y0+O95264+Q70Z44+Q8WXA8); assay: Percentage binding to serotonin 5HT3 at 10 uM; assay type: protein-complex assay
[30] = molecular target: Mitogen-activated protein kinase 8 (Homo sapiens) (UniProt P45983); assay: Inhibition of JNK1a1 at 10 uM
Chain of Mitogen-activated protein kinase 8 (Homo sapiens) (P45983 whole entry): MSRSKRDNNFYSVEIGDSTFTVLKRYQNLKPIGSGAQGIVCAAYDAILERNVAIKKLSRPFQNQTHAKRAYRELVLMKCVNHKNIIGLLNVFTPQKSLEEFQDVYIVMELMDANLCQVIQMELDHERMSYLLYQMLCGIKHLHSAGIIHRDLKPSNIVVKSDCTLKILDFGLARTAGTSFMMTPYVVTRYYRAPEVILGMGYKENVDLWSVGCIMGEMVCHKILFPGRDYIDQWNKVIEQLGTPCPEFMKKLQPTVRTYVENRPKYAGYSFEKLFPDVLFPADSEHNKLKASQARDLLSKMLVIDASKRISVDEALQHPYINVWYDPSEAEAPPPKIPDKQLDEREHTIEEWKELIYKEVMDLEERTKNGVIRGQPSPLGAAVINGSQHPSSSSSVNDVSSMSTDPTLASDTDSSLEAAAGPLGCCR

[31] = Turbidimetric solubility at pH 7; assay type: ADME, organism-based, Homo sapiens
[32] = Basolateral Caco-2 cell membrane permeability; assay type: ADME, cell-based; details: human
[33] = molecular target: Cyclooxygenase (Homo sapiens) (UniProt P35354+P23219); assay: Inhibition of COX at 10 uM; assay type: protein assay
[34] = molecular target: 5-hydroxytryptamine receptor 7 (Homo sapiens) (UniProt P34969); assay: Percentage binding to serotonin 5HT7 at 10 uM
[35] = molecular target: Glutamate receptor ionotropic AMPA (Homo sapiens) (UniProt P48058+P42263+P42262+P42261); assay: Percentage binding to AMPA at 10 uM; assay type: protein-complex assay
[36] = molecular target: Adrenergic receptor alpha-2 (Homo sapiens) (UniProt P08913+P18825+P18089); assay: Percentage binding to adrenergic alpha-2 receptor at 10 uM; assay type: protein assay
[37] = molecular target: 5-hydroxytryptamine receptor 1A (Homo sapiens) (UniProt P08908); assay: Percentage binding to serotonin 5HT1A at 10 uM
[38] = molecular target: cAMP and cAMP-inhibited cGMP 3',5'-cyclic phosphodiesterase 10A (Homo sapiens, UniProt Q9Y233); assay: Inhibitory activity against PDE10 by scintillation proximity assay; procedure, shortened: as §1
Chain of cAMP and cAMP-inhibited cGMP 3',5'-cyclic phosphodiesterase 10A (Q9Y233 whole entry): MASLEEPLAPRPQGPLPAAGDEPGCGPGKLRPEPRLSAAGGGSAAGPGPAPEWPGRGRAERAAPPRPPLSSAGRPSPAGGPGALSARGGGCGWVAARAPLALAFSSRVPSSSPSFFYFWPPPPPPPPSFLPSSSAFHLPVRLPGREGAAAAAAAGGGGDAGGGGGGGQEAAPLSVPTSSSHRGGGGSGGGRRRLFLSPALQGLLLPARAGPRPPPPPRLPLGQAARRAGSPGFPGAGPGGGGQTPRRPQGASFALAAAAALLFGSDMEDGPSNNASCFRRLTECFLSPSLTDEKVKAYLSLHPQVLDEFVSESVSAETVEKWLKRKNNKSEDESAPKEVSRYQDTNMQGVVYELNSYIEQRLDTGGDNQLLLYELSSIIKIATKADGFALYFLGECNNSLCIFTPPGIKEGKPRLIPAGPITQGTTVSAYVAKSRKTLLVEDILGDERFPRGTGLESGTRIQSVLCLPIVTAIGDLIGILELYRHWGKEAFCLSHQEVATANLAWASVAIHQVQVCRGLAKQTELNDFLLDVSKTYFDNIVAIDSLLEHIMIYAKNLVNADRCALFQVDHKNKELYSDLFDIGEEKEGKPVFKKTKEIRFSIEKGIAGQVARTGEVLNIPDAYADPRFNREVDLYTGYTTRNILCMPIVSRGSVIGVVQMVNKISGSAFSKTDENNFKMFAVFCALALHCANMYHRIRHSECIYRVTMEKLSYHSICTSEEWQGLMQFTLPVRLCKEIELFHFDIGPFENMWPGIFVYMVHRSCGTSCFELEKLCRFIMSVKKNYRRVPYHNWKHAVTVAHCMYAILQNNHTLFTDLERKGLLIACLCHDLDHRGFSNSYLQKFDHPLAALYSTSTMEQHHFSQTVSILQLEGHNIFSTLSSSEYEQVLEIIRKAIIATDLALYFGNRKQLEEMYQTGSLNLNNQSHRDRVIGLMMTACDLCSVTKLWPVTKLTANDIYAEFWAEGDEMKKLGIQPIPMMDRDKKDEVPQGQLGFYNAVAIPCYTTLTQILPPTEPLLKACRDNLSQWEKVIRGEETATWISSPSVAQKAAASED

[39] = molecular target: Platelet-activating factor receptor (Homo sapiens) (UniProt P25105); assay: Percentage binding to PAF at 10 uM
[40] = molecular target: Voltage-dependent N-type calcium channel subunit alpha-1B (Homo sapiens) (UniProt Q00975); assay: Percentage binding to Ca2+ channel N at 10 uM
[41] = molecular target: Ribosomal protein S6 kinase alpha-1 (Homo sapiens) (UniProt Q15418); assay: Inhibition of RSK1 at 10 uM

Chain of Vasopressin V2 receptor (Homo sapiens) (P30518 whole entry): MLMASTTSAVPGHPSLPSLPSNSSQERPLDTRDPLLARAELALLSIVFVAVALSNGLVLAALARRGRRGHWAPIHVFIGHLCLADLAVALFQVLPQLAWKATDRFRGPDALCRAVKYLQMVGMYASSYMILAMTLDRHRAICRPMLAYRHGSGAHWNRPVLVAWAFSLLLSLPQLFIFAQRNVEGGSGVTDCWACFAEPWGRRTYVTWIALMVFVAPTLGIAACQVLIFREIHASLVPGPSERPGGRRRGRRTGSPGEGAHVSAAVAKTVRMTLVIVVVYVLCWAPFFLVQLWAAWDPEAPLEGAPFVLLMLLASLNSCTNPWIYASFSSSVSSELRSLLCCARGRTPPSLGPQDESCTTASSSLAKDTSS
Chain of Muscarinic acetylcholine receptor M3 (Homo sapiens) (P20309 whole entry, looked up): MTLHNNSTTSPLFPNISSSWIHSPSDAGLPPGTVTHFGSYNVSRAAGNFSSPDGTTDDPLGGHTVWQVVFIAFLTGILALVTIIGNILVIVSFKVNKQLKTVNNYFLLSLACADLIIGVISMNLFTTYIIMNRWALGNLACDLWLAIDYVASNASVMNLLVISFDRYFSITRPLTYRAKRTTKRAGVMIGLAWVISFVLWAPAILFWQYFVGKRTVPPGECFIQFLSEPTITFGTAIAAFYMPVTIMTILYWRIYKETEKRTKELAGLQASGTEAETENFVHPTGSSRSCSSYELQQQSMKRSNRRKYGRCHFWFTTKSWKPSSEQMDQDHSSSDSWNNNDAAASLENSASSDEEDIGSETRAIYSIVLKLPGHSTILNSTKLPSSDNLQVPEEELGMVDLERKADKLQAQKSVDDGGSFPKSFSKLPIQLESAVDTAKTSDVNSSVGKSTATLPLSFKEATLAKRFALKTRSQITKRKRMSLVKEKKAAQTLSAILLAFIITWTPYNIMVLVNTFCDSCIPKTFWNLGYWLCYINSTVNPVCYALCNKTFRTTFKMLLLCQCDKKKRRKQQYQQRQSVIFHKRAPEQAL

CN1C(=O)C(C(=O)Nc2nncs2)c2cc3occc3cc21 (stereo unspecified)
Activity [1]: 0%
Activity [2]: 13%
inhibition [3]: 28%
inhibition [4]: 0%
Activity [5]: 0%
IC50 [6]: > 16 µM
inhibition [7]: 0%
bioavailability [8]: 41%
Activity [9]: 0%
inhibition [10]: 6%
Activity [11]: 0%
Activity [12]: 15%
inhibition [13]: 0%
pIC50 [14]: < 4.80
Activity [15]: 0%
Activity [16]: 15%
inhibition [17]: 5%
IC50 [18]: > 16 µM
pIC50 [19]: < 4.80
Activity [20]: 0%
Activity [21]: 7%
inhibition [22]: 32%
Activity [23]: 3%
Activity [24]: 0%
Activity [25]: 5%
Papp [26]: 4.6 ×10⁻⁶ cm/s
Activity [27]: 0%
Activity [28]: 12%
Activity [29]: 0%
inhibition [30]: 0%
solubility kinetic [31]: 55 µg/mL (≈ 175 µM)
Papp [32]: 32 ×10⁻⁶ cm/s
inhibition [33]: 0%
Activity [34]: 0%
Activity [35]: 20%
Activity [36]: 16%
Activity [37]: 23%
pIC50 [38]: < 4.80
Activity [39]: 21%
Activity [40]: 0%
inhibition [41]: 1%

Source: ChEMBL document CHEMBL1147762, “A new chemical tool for exploring the physiological function of the PDE2 isozyme” (Bioorg Med Chem Lett, 2006)
